Data set [1] in a line: Partition coefficient (logP). Type of data set: physicochemical. The conditions noted are these: octanol/water. The gist of the method:
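Log P obtained by a correlation method at pH 6.5.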

Data set [2] is described as follows: Acid dissociation constant of the compound. Type of data set: ADME.

This is an account of results in ChEMBL document CHEMBL1128674, “Evaluation of physicochemical parameters important to the oral bioavailability of peptide-like compounds: implications for the synthesis of renin inhibitors” (J Med Chem, 1995).

As to `CC(C)C[C@H](O)[C@H](O)[C@H](CC1CCCCC1)NC(=O)CN`, the logP – broadly, the decadic logarithm of the partition coefficient of the neutral form, usually between octanol and water – in data set [1] worked out at 1.52. In addition, the pKa – broadly, the pH at which an ionisable group is half protonated – in data set [2] came to 7.5.

On to `CCCC[C@H](NC(=O)[C@H](Cc1ccccc1)n1cccc1)C(=O)N[C@@H](CC1CCCCC1)[C@@H](O)[C@@H](O)CC(C)C`, for which the logP in data set [1] was found to be 4.9.

`CC(C)C[C@H](O)[C@H](O)[C@H](CC1CCCCC1)NC(=O)[C@H](Cc1csc(N)n1)NC(=O)[C@H](Cc1ccccc1)NS(=O)(=O)N1CCN(C(=O)CCC(=O)O)CC1` gave a logP in data set [1] of 2.03. In data set [2], the pKa was determined as 5.9.

In the case of `CC(C)C[C@H](O)[C@H](O)[C@H](CC1CCCCC1)NC(=O)[C@H](Cc1csc(N)n1)NC(=O)[C@H](Cc1ccccc1)NS(=O)(=O)N1CCOCC1`, the logP in data set [1] was 3.01.

In turn, `CC(C)C[C@H](O)[C@H](O)[C@@H](N)CC1CCCCC1` registered a logP in data set [1] of 1.86.

For `CC(C)C[C@H](O)[C@H](O)[C@H](CC1CCCCC1)NC(=O)C[C@@H](NC(=O)OC(C)(C)C)C(=O)O`, the log partition coefficient (logP) in data set [1] stood at 2.06. Also, the pKa in data set [2] amounted to 4.7.

`CC(C)C[C@H](O)[C@H](O)[C@H](CC1CCCCC1)NC(=O)/C=C/c1ccccc1` gave a logP in data set [1] of 3.61.

`CC(C)C[C@H](O)[C@H](O)[C@H](CC1CCCCC1)NC(=O)CCCCCc1ccccc1` came in with a logP in data set [1] of 4.66.
